Reference: ChEMBL document CHEMBL1153988 (J Med Chem, 2009)

How the values were obtained:
[1] = tested on: Mus musculus; assay: Anticonvulsant activity in CF1 albino mouse assessed as protection against scMet-induced seizures at 50 mg/kg, ip after 0.5 hrs; type: functional, organism-based; design: dose 50 mg/kg
Method in brief: (§1)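 Adult male CF no. 1 albino mice (18-25 g) dosed intraperitoneally with compound suspended in 0.5% methylcellulose (0.01 mL/g). Convulsant challenge given subcutaneously as a 0.85% pentylenetetrazol solution in 0.9% saline. Read-out is animals protected over animals tested, with neurotoxicity scored in parallel.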

[2] = tested on: Mus musculus; assay: Anticonvulsant activity in CF1 albino mouse assessed as protection against maximal electroshock-induced seizures at 50 mg/kg, ip after 0.5 hrs; type: functional, organism-based; design: dose 50 mg/kg
Method in brief: (§2)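 Adult male CF no. 1 albino mice (18-25 g). Test compound suspended in 0.5% methylcellulose and given intraperitoneally at 0.01 mL/g body weight. Maximal electroshock challenge at the stated time. Read-out is the number of animals protected over the number tested; neurotoxicity is scored in parallel.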

[3] = tested on: Mus musculus; assay: Neurotoxicity in CF1 albino mouse at 50 mg/kg, ip after 0.5 hrs; type: toxicity, organism-based; design: dose 50 mg/kg, route intraperitoneal; conditions: in vivo
Method in brief: (§3)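 Male CF no. 1 albino mice (18-25 g) received a single ip dose as a suspension in 0.5% methylcellulose. The read-out was the number of animals showing neurotoxicity (minimal motor impairment) over the number tested.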

[4] = tested on: Mus musculus; assay: Anticonvulsant activity in CF1 albino mouse assessed as protection against scMet-induced seizures at 450 mg/kg, ip after 0.5 hrs; type: functional, organism-based; design: dose 450 mg/kg; method in brief: as §1
[5] = tested on: Mus musculus; assay: Neurotoxicity in CF1 albino mouse at 150 mg/kg, ip after 0.5 hrs; type: toxicity, organism-based; design: dose 150 mg/kg, route intraperitoneal; conditions: in vivo; method in brief: as §3
[6] = tested on: Mus musculus; assay: Anticonvulsant activity in CF1 albino mouse assessed as protection against maximal electroshock-induced seizures at 50 mg/kg, ip after 4 hrs; type: functional, organism-based; design: dose 50 mg/kg; method in brief: as §2
[7] = tested on: Mus musculus; assay: Neurotoxicity in CF1 albino mouse at 50 mg/kg, ip after 4 hrs; type: toxicity, organism-based; design: dose 50 mg/kg, route intraperitoneal; conditions: in vivo; method in brief: as §3
[8] = tested on: Mus musculus; assay: Neurotoxicity in CF1 albino mouse at 450 mg/kg, ip after 0.5 hrs; type: toxicity, organism-based; design: dose 450 mg/kg, route intraperitoneal; conditions: in vivo; method in brief: as §3
[9] = tested on: Mus musculus; assay: Anticonvulsant activity in CF1 albino mouse assessed as protection against scMet-induced seizures at 450 mg/kg, ip after 4 hrs; type: functional, organism-based; design: dose 450 mg/kg; method in brief: as §1
[10] = tested on: Mus musculus; assay: Anticonvulsant activity in CF1 albino mouse assessed as protection against maximal electroshock-induced seizures at 450 mg/kg, ip after 0.5 hrs; type: functional, organism-based; design: dose 450 mg/kg; method in brief: as §2
[11] = tested on: Mus musculus; assay: Anticonvulsant activity in CF1 albino mouse assessed as protection against maximal electroshock-induced seizures at 450 mg/kg, ip after 4 hrs; type: functional, organism-based; design: dose 450 mg/kg; method in brief: as §2
[12] = tested on: Mus musculus; assay: Anticonvulsant activity in CF1 albino mouse assessed as protection against maximal electroshock-induced seizures at 150 mg/kg, ip after 0.5 hrs; type: functional, organism-based; design: dose 150 mg/kg; method in brief: as §2
[13] = tested on: Mus musculus; assay: Anticonvulsant activity in CF1 albino mouse assessed as protection against scMet-induced seizures at 150 mg/kg, ip after 4 hrs; type: functional, organism-based; design: dose 150 mg/kg; method in brief: as §1
[14] = tested on: Mus musculus; assay: Neurotoxicity in CF1 albino mouse at 150 mg/kg, ip after 4 hrs; type: toxicity, organism-based; design: dose 150 mg/kg, route intraperitoneal; conditions: in vivo; method in brief: as §3
[15] = tested on: Mus musculus; assay: Anticonvulsant activity in CF1 albino mouse assessed as protection against scMet-induced seizures at 150 mg/kg, ip after 0.5 hrs; type: functional, organism-based; design: dose 150 mg/kg; method in brief: as §1
[16] = tested on: Mus musculus; assay: Neurotoxicity in CF1 albino mouse at 450 mg/kg, ip after 4 hrs; type: toxicity, organism-based; design: dose 450 mg/kg, route intraperitoneal; conditions: in vivo; method in brief: as §3
[17] = tested on: Mus musculus; assay: Anticonvulsant activity in CF1 albino mouse assessed as protection against maximal electroshock-induced seizures at 150 mg/kg, ip after 4 hrs; type: functional, organism-based; design: dose 150 mg/kg; method in brief: as §2
[18] = tested on: Mus musculus; assay: Anticonvulsant activity in CF1 albino mouse assessed as protection against scMet-induced seizures at 50 mg/kg, ip after 4 hrs; type: functional, organism-based; design: dose 50 mg/kg; method in brief: as §1
[19] = tested on: Mus musculus; assay: Anticonvulsant activity in ip dosed CF1 albino mouse assessed as protection against 32 mA current-induced seizure by 6Hz psychomotor seizure test; type: functional
Method in brief: (§4)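 In the 6 Hz psychomotor seizure test, male CF no. 1 albino mice (18-25 g) received the compound ip in 0.5% methylcellulose. Stimulation was at 32 or 44 mA. Doses were varied to give 3-4 points between 0% and 100% protection, and ED50 with 95% confidence interval came from probit analysis.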

[20] = organism: Mus musculus; assay: Protective index, ratio of TD50 for CF1 albino mouse to ED50 for 32 mA current-induced CF1 albino mouse seizure model; type: functional
Method in brief: (§5)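 Protective index is the mouse TD50 (minimal motor impairment) divided by the 6 Hz test ED50 at 32 or 44 mA. Male CF no. 1 mice were dosed ip in 0.5% methylcellulose, and values came from probit analysis.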

[21] = tested on: Mus musculus; assay: Anticonvulsant activity in ip dosed CF1 albino mouse assessed as protection against 44 mA-current-induced seizure by 6Hz psychomotor seizure test; type: functional; method in brief: as §4
[22] = tested on: Mus musculus; assay: Neurotoxicity in ip dosed CF1 albino mouse assessed as minimal motor impairment; type: toxicity, organism-based; conditions: mouse, in vivo
Method in brief: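 Mice: male CF no. 1 albino (18-25 g), ip dosing in 0.5% methylcellulose. Minimal motor impairment was scored, with doses varied to give four points between no impairment and all animals impaired.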

[23] = tested on: Mus musculus; assay: Anticonvulsant activity in ip dosed CF1 albino mouse assessed as protection against maximal electroshock-induced seizures; type: functional
Method in brief: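 Male CF no. 1 albino mice (18-25 g) were dosed ip in 0.5% methylcellulose and tested by maximal electroshock. Doses were varied to give 3-4 points between 0% and 100% protection. ED50 with 95% confidence interval came from probit analysis.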

[24] = tested on: Rattus norvegicus; assay: Anticonvulsant activity in po dosed albino Sprague-Dawley rat assessed as protection against scMet-induced seizures; type: functional
Method in brief: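 Male Sprague-Dawley albino rats (100-150 g) were dosed orally in 0.5% methylcellulose and tested by MES or by sc pentylenetetrazol (2.82% in 0.9% saline). Doses were varied to give 3-4 points between 0% and 100% protection. ED50 and 95% confidence intervals came from probit analysis.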

[25] = Neurotoxicity in po dosed albino Sprague-Dawley rat assessed as minimal motor impairment; type: toxicity, organism-based; conditions: in vivo
Method in brief: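 Rats: male Sprague-Dawley (100-150 g), oral dosing in 0.5% methylcellulose. Doses were varied to give four points between no minimal motor impairment and all animals impaired. TD50 and 95% confidence intervals came from probit analysis.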

[26] = tested on: Rattus norvegicus; assay: Anticonvulsant activity in po dosed albino Sprague-Dawley rat assessed as protection against maximal electroshock-induced seizures; type: functional
[27] = organism: Mus musculus; assay: Protective index, ratio of TD50 for CF1 albino mouse to ED50 for maximal electroshock-induced CF1 albino seizure mouse model; type: functional
Method in brief: (§6)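 Ratio of TD50 to ED50 (MES or scMet) in male CF no. 1 mice (18-25 g) given ip doses in 0.5% methylcellulose. TD50 comes from minimal motor impairment: the dose was varied until four points lay between no impairment and all animals impaired. Both TD50 and ED50 were derived by probit analysis with 95% confidence intervals.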

[28] = tested on: Mus musculus; assay: Anticonvulsant activity in ip dosed CF1 albino mouse assessed as protection against scMet-induced seizures; type: functional
Method in brief: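 Adult male CF no. 1 albino mice (18-25 g) dosed ip with compound suspended in 0.5% methylcellulose (0.01 mL/g body weight). Seizures were induced by subcutaneous pentylenetetrazol, given as a 0.85% solution in 0.9% saline. ED50 was found by varying the dose to give 3-4 points between 0% and 100% protection, then probit analysis with 95% confidence intervals.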

[29] = organism: Mus musculus; assay: Protective index, ratio of TD50 for CF1 albino mouse to ED50 for scMet-induced CF1 albino seizure mouse model; type: functional; method in brief: as §6
[30] = organism: Rattus norvegicus; assay: Protective index, ratio of TD50 for albino Sprague-Dawley rat to ED50 for scMet-induced albino Sprague-Dawley rat seizure model; type: functional
Method in brief: (§7)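 Protective index is the rat TD50 (minimal motor impairment) divided by the ED50 in the MES or sc pentylenetetrazol test. Male Sprague-Dawley rats were dosed orally in 0.5% methylcellulose, and both values came from probit analysis.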

[31] = organism: Rattus norvegicus; assay: Protective index, ratio of TD50 for albino Sprague-Dawley rat to ED50 for maximal electroshock-induced albino Sprague-Dawley rat seizure model; type: functional; method in brief: as §7
[32] = organism: Mus musculus; assay: Protective index, ratio of TD50 for CF1 albino mouse to ED50 for 44 mA-current-induced CF1 albino mouse seizure model; type: functional; method in brief: as §5

CC1(C)C(C)(C)C1(Br)C(=O)O
Activity [1]: Non-toxic | Activity [2]: Non-toxic | Activity [3]: Non-toxic | Activity [4]: Non-toxic | Activity [5]: Non-toxic | Activity [6]: Non-toxic | Activity [7]: Non-toxic | Activity [8]: Non-toxic | Activity [9]: Non-toxic | Activity [10]: Non-toxic | Activity [11]: Non-toxic | Activity [12]: Non-toxic | Activity [13]: Non-toxic | Activity [14]: Non-toxic | Activity [15]: Non-toxic | Activity [16]: Non-toxic | Activity [17]: Non-toxic | Activity [18]: Non-toxic

CC1(C)C(C(N)=O)C1(C)C
ED50 [19]: 72 mg/kg | PI [20]: 1.4 | ED50 [21]: > 200 mg/kg | ED50 [22]: 99 mg/kg

CCCC(CCC)C(N)=O [VALPROMIDE]
ED50 [23]: 56 mg/kg | ED50 [24]: 59 mg/kg | TD50 [25]: 87 mg/kg | ED50 [26]: 32 mg/kg | ED50 [19]: 57 mg/kg | PI [27]: 1.4 | ED50 [28]: 55 mg/kg | PI [29]: 1.5 | PI [30]: 1.5 | PI [31]: 2.7 | PI [20]: 1.4 | ED50 [21]: 66 mg/kg | PI [32]: 1.2 | ED50 [22]: 81 mg/kg
